In the M2OR odorant receptor database:

Molecular target: T1, OR10J5 (Homo sapiens) (UniProt Q8NHC4)
T1 sequence (whole entry): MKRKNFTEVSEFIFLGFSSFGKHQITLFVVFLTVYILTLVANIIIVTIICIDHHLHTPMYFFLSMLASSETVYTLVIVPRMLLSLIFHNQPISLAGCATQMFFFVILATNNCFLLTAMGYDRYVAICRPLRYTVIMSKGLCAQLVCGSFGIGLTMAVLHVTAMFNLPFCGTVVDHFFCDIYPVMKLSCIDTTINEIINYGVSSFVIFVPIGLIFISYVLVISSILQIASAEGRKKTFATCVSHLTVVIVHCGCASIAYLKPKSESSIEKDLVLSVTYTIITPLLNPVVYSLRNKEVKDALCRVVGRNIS
Settings: stereoisomer not certain
Procedure, shortened: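 Each receptor–molecule pair is labelled responsive or non-responsive (inactive) according to whether the original authors judged the measured signal statistically different from baseline. The data were taken from the main text and supplementary material of published papers and checked for typos and inconsistencies. Assay methods differed by source, with transient luciferase assays in mammalian cell lines being common.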
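Note: active if original authors judged signal statistically different from baseline.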

| Structure (SMILES) | odorant receptor agonist call |
| --- | --- |
| CCC(C(=O)O)c1ccccc1 (stereo not drawn) | inactive |
| CCCCC(C)=O | inactive |
| CCCCC(=O)CC | inactive |
